# In ChEMBL document CHEMBL1122500, “Potential radiosensitizing agents. 6. 2-Nitroimidazole nucleosides: arabinofuranosyl and hexopyranosyl analogues” (J Med Chem, 1983):
# Tests used:
# [1] = Partition coefficient value between phosphate buffer (0.1 M, pH 7.4) and octanol at room temperature; format: physicochemical; details: octanol/water
# Method in brief: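 Shake-flask method: compound dissolved in 0.1 M phosphate buffer pH 7.4, stirred 1 h at room temperature with an equal volume of octanol. Aqueous-phase nucleoside concentration measured spectrophotometrically.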
# [2] = In vitro radiosensitizing activity against Chinese Hamster cells at a conc of 1.0 mM measured as sensitizer enhancement ratio; format: functional, Cricetulus griseus
# Method in brief: (§1)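 V-79 Chinese hamster asynchronous monolayers from exponential cultures, plated in sealed containers and made hypoxic by flushing with 95% N2/5% CO2 for 1 h at 37 °C with compound present; total drug exposure 2 h. Cobalt-60 irradiation at ~230 rad/min, 400–2700 rad. Colonies counted after 6 days at 37 °C. SER = D0 hypoxic control / D0 hypoxic drug-treated; averaged over at least two experiment sets.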
# [3] = In vitro radiosensitizing activity against Chinese Hamster cells at a conc of 0.5 mM measured as sensitizer enhancement ratio; format: functional, Cricetulus griseus; method in brief: as §1
# [4] = In vitro radiosensitizing activity against Chinese Hamster cells at a conc of 0.05 mM measured as sensitizer enhancement ratio; format: functional, Cricetulus griseus; method in brief: as §1
# [5] = In vitro radiosensitizing activity against Chinese Hamster cells at a conc of 0.1 mM measured as sensitizer enhancement ratio
# [6] = In vitro radiosensitizing activity against Chinese Hamster cells at a conc of 1 mM measured as sensitizer enhancement ratio; format: functional, Cricetulus griseus; method in brief: as §1
SMILES,PC [1],SER [3],also measured
O=[N+]([O-])c1nccn1[C@@H]1O[C@H](CO)[C@@H](O)[C@@H]1O,0.07,–,SER [2]: 1.8
O=[N+]([O-])c1nccn1[C@H]1C=C[C@H](O)[C@@H](CO)O1,0.22,–,SER [2]: 2
CC(=O)OC[C@H]1O[C@H](n2ccnc2[N+](=O)[O-])C=C[C@@H]1OC(C)=O,–,1.9,–
O=C(OC[C@H]1O[C@H](n2ccnc2[N+](=O)[O-])[C@H](OC(=O)c2ccccc2)[C@@H]1OC(=O)c1ccccc1)c1ccccc1,–,–,SER [4]: 1
O=[N+]([O-])c1nccn1[C@@H]1C=C[C@H](O)[C@@H](CO)O1,0.22,2,–
CC(=O)OC[C@H]1O[C@@H](n2ccnc2[N+](=O)[O-])C=C[C@@H]1OC(C)=O,–,1.6,–
O=C(OC[C@H]1O[C@@H](n2ccnc2[N+](=O)[O-])[C@H](OC(=O)c2ccccc2)[C@@H]1OC(=O)c1ccccc1)c1ccccc1,–,–,SER [5]: 1.1
CC(=O)OCC1OC=CC(n2ccnc2[N+](=O)[O-])C1OC(C)=O (configuration not stated),–,1.8,–
O=[N+]([O-])c1nccn1[C@H]1C=COC(CO)C1O (some centres not stated),0.24,–,SER [2]: 1.7
O=[N+]([O-])c1nccn1[C@H]1O[C@H](CO)[C@@H](O)[C@@H]1O,0.11,–,SER [6]: 1.6
COCC(O)Cn1ccnc1[N+](=O)[O-] (configuration not stated) [MISONIDAZOLE],0.43,–,SER [6]: 1.9
